# Sampled rows, rich in hits. Any-hit rate of the full collection: about 2.1%.
# CXCR6 block = inhibitors of human CXCR6 receptor. O00574. CHO-K1 PathHunter CXCR6 beta-arrestin, luminescence. actives 0.36% (n = 360,000). inhibition, % at 20 µM; in the data active = inhibition above about 34%, passing the limit was not always enough;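 note: antagonist mode with CXCL16 agonist at 10 nM final; 0% = 10 nM CXCL16 with DMSO and 100% = unstimulated wells without agonist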
# EBI2 antag = blocks human EBI2 receptor beta-arrestin signaling. EBI2 beta-arrestin recruitment, luminescence, 7a,25-OHC stimulated. inhibition, % at 5 µM. actives 0.81% (n = 360,000); in the data active = inhibition above about 38%;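 note: enzyme fragment complementation signal reports receptor beta-arrestin coupling in cells; 0% = agonist plus DMSO wells and 100% = wells without agonist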
# APJ antagonist = antagonists of human APJ apelin receptor | P35414 | CHO-K1 APJ beta-arrestin complementation, luminescence | inhibition, % at 20 µM | actives 0.32% (n = 330,000) | AID 2521;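 active = inhibition above about 40% at 20 µM, limit read from the data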;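 note: cells challenged with 10 nM apelin-13 agonist together with compound; plate controls were apelin-13 plus DMSO wells for no effect and DMSO wells lacking apelin-13 for full effect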
# APJ ag = activates the human apelin receptor APJ; P35414; CHO-K1 APJ PathHunter beta-arrestin, luminescence; 0% DMSO wells, 100% apelin; activation, % at 20 µM; actives 0.11% (n = 330,000); AID 2520;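 active = activation more than six SD over the plate average, tested at 20 µM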;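 note: 0% = DMSO alone and 100% = apelin-13 at 10 nM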
#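 Assay system: CHO-K1 APJ beta-arrestin complementation cell line / Compound: single test compound dose, 20 µM final, 1% DMSO / Times: overnight seeding, 90 min compound at 25 °C, 1 h detection / Technique: beta-gal luminescence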
# CCR6 antag = CCR6 (human) receptor antagonism | P51684 | CHO-K1 CCR6 PathHunter beta-arrestin, luminescence, CCL20-stimulated | inhibition, % at 20 µM | actives 0.49% (n = 340,000) | AID 493098;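 active = compounds whose inhibition of the agonist-driven luminescence signal at 20 µM reaches about 50%, limit read from the data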;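 note: cells stimulated with CCL20 at 14 nM final; plate controls were DMSO with CCL20 for no effect and DMSO without agonist for full effect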
# Target sequence (P51684 whole entry, looked up): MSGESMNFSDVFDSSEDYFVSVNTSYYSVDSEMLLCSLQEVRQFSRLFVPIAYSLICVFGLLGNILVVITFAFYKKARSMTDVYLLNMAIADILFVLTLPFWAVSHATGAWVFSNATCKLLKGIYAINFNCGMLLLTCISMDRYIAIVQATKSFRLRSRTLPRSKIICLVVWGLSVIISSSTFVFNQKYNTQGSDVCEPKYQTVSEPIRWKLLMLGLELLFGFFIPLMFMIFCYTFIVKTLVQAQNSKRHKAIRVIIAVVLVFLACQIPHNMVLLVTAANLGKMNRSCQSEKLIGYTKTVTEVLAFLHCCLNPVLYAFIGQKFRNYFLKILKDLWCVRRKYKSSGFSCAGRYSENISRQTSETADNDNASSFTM
# m5-HT2A agonist = agonists of mouse serotonin 5-HT2A receptor (HTR2A); activation, % at 7.6 µM; P35363; CHO-K1 mHTR2A beta-arrestin complementation, luminescence; percent of 30 µM serotonin response; actives 0.66% (n = 360,000);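 active = activation above a run cutoff, the mean activation of all tested compounds plus 3 SD, cut at about 14% in these data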;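 note: 0% = plate median of compound wells and 100% = 30 µM serotonin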
# EBI2 antag conf = EBI2 (human) antagonism, single concentration confirmation; actives 29% (n = 2,400); EBI2 beta-arrestin luminescence, 7a,25-OHC antagonism; inhibition, % at 5 µM; shares compounds with EBI2 antag;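 active = inhibition of at least 50%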
# EBI2 agonist = activates EBI2, counter-screen for EBI2 antagonists; shares compounds with EBI2 antag; EBI2-expressing cells, agonist mode, luminescence, 60 min; 0% vehicle, 100% 7α,25-dihydroxycholesterol control; activation, % at 5 µM; 2,400 tested, under 10 active;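 active = activation of at least 50%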
# bGal counter = inhibits E. coli beta-galactosidase, counter-screen for EBI2 antagonists. shares compounds with EBI2 antag. purified beta-galactosidase, luminescent Galacton Star, 15 min. inhibition, % at 5 µM. actives 1% (n = 2,400);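 active = replicate-average signal at least 3 plate SD below neutral wells, shown as high inhibition, flagging enzyme-inhibiting false positives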;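 note: 0% = DMSO wells with enzyme and 100% = wells lacking enzyme; higher means stronger loss of beta-gal luminescence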
# Numbers without * were called inactive; x = not tested or not shown.
SMILES,CXCR6 block,EBI2 antag,APJ antagonist,APJ ag,CCR6 antag,m5-HT2A agonist,EBI2 antag conf,EBI2 agonist,bGal counter
CCOC(=O)N1CCN(C(=O)c2cccc(F)c2)CC1,-2,3,-7,-3,3,1,x,x,x
O=C(Nc1ccc(Cl)cc1)N1CCC(c2ccccc2)C1 (centres undefined),2,87*,-6,-1,19,-3,55*,-1,-8
CCOc1ccc(NC(=S)Nc2ccccc2C2CC2)cc1,-2,60*,0,-4,8,-2,32,1,5
Cc1ccc(CNC(=O)C2CCN(S(=O)(=O)c3cccc4nonc34)CC2)cc1,5,49*,4,-3,17,-3,24,0,7
COc1ccc(/C=C/C(=O)N2CCN(S(=O)(=O)c3ccccc3)CC2)cc1OC,-5,46*,-15,-3,0,-1,20,1,4
O=C(CN1CCOCC1)N1CCCc2ccccc21,0,-8,8,-2,-2,0,x,x,x
CC1CCC(NC(=O)CCNC(=O)c2ccc(Br)cc2)CC1 (centres undefined),-5,-1,14,-7,15,2,x,x,x
COc1ccc(-c2c(C)nc(N)nc2-c2ccc(OC)cc2O)cc1,-8,74*,-2,2,7,-1,46,-1,-23
O=C1OC(c2ccccc2)Cc2cc(C(=O)N3CCN(c4ccc(F)cc4)CC3)ccc21 (centres undefined),-1,90*,5,1,1,-3,58*,1,8
Cc1cccc(/C=N/NC(=O)c2cc(-c3cccnc3)nc3ccccc23)c1,14,-2,9,-3,-1,-6,x,x,x
CCc1cccc2c1NC(=O)C21N2CCCC2C(C(=O)c2ccc3ccccc3c2)C12C(=O)Nc1ccccc12 (centres undefined),4,55*,-4,-4,1,6,23,0,9
O=C(CSc1ncnc2c1cnn2-c1ccccc1Cl)N1CCN(C(=O)c2ccco2)CC1,-6,10,13,1,-25,2,x,x,x
O=S1(=O)CCN(c2ccccc2CC(c2c[nH]c3ccccc23)c2c[nH]c3ccccc23)CC1,-5,12,x,x,0,-2,x,x,x
O=C(NCc1ccc(Cl)cc1)C1CCCN(C(=O)c2ccc(Cl)cc2)C1 (centres undefined),6,66*,12,-5,3,0,34,-2,-11
COc1ccc(-c2cc(=O)oc3cc4occ(C)c4cc23)cc1,11,49*,-2,-2,22,7,33,0,6
CC(=O)Nc1cc(C(=O)OCC(=O)c2ccc(C)cc2)ccc1C,26,1,-6,-2,-19,1,x,x,x
CCOC(=O)CN1C(=O)S/C(=C/c2cc(C)n(C)c2C)C1=O,4,3,14,3,20,-1,x,x,x
O=C(/C=C/c1cccc(Cl)c1)Nc1ncccn1,-4,-5,17,-2,-2,-3,x,x,x
COc1cc2nc(CN3CCN(S(=O)(=O)c4ccc(Cl)cc4)CC3)[nH]c(=O)c2cc1OC,8,56*,14,1,5,4,31,1,4
COc1ccc(CCC(=O)NCCc2nc3ccccc3[nH]2)cc1,6,6,-6,1,3,1,x,x,x
COc1ccc2cc(C(=O)N3CCN(c4ccc(F)cc4)CC3)[nH]c2c1,-6,64*,-3,-4,-12,-9,50*,-1,-16
Cc1ccc(C)c(N2CCN(C(=O)c3ccc4nc(-c5ccco5)c(-c5ccco5)nc4c3)CC2)c1,12,44*,2,1,9,1,33,-1,11

# Source: PubChem
